Laboratory results published in ChEMBL document CHEMBL1147346, “Isolation of pseudoprototimosaponin AIII from rhizomes of Anemarrhena asphodeloides and its hypoglycemic activity in streptozotocin-induced diabetic mice” (1993).

Experiments:
Mus musculus [1] = experiment: Hypoglycemic activity in fasted po dosed streptozotocin-induced diabetic ddY mouse assessed as decrease in blood glucose level after 6 hrs by glucose oxidase method; format: functional; settings: for ED50: read-out: ID50 (the source's name)
Outline: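 Male ddY mice given streptozotocin 150 mg/kg iv in saline via tail vein, used 1 or 4 weeks later; fasting glucose >150 mg/dl after 13–14 h fast. Graded doses. Percent fall computed from glucose before and after dosing versus 85 mg/dl normal mean. ID50 with 95% confidence limits from dose-inhibition curves; 7–12 mice per point, mean ± SEM.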

Mus musculus [2] = experiment: Hypoglycemic activity in fasted alloxan monohydrate-induced diabetic ddY mouse assessed as decrease in blood glucose level at 50 mg/kg, ip after 6 hrs by glucose oxidase method; format: functional; parameters: scale not given: the % may be the effect or the level left; settings: route intraperitoneal
Outline: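 Male ddY mice given alloxan monohydrate 90 mg/kg iv bolus in saline via tail vein, used 1 or 4 weeks later; fasting glucose >150 mg/dl after 13–14 h fast. Dosed 50 mg/kg ip; saline control. Glucose oxidase read-out. Percent fall = (A − B)/(A − 85) × 100, A and B being glucose before and 6 h after injection. Means ± SEM, n = 5–10.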

Mus musculus [3] = experiment: Effect on blood glucose level in fasted ddY mouse at 50 mg/kg, ip after 6 hrs by glucose oxidase method; format: functional, organism-based; parameters: dose 50 mg/kg
Outline: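 Non-diabetic male ddY mice, 7–8 weeks of age (33–41 g), fasted; 50 mg/kg given ip. Blood glucose measured by glucose oxidase on a glucose analyzer.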

Pancreas = experiment: Stimulation of immunoreactive insulin release in perfused Wistar rat pancreas at 1 mg/ml for 10 mins by radioimmunoassay; format: functional
Outline: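 Male Wistar rat pancreas (6–7 weeks) perfused via celiac artery with KRB pH 7.4, 0.5% BSA, 2% dextran, 2.8 mM glucose basal, 95% O2/5% CO2. Stimulated with 16.7 mM glucose ± 1 mg/ml test agent for 10 min. Portal vein effluent insulin measured by radioimmunoassay. n = 7.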

COc1ccc(Cl)cc1C(=O)NCCc1ccc(S(=O)(=O)NC(=O)NC2CCCCC2)cc1 [GLYBURIDE]
Activity (Mus musculus [1]): Dose-dependent effect | ED50 (Mus musculus [1]): 0.33 mg/kg

C[C@@H](CCC1(O)O[C@H]2C[C@H]3[C@@H]4CC[C@@H]5C[C@@H](O[C@@H]6O[C@H](CO)[C@H](O)[C@H](O)[C@H]6O[C@@H]6O[C@H](CO)[C@@H](O)[C@H](O)[C@H]6O)CC[C@]5(C)[C@H]4CC[C@]3(C)[C@H]2[C@@H]1C)CO[C@@H]1O[C@H](CO)[C@@H](O)[C@H](O)[C@H]1O (stereo partly specified) [PROTOTIMOSAPONIN AIII]
Activity (Mus musculus [2]): 73.4% | Activity (Mus musculus [3]): Dose-dependent effect | Activity (Mus musculus [1]): Dose-dependent effect | ED50 (Mus musculus [1]): 6.62 mg/kg | Activity (Pancreas): 59.7 ng/mL

CC1=C(CC[C@H](C)CO[C@@H]2O[C@H](CO)[C@@H](O)[C@H](O)[C@H]2O)O[C@H]2C[C@H]3[C@@H]4CC[C@@H]5C[C@@H](O[C@@H]6O[C@H](CO)[C@H](O)[C@H](O)[C@H]6O[C@@H]6O[C@H](CO)[C@@H](O)[C@H](O)[C@H]6O)CC[C@]5(C)[C@H]4CC[C@]3(C)[C@@H]12 [PSEUDOPROTOTIMOSAPONIN AIII]
Activity (Mus musculus [2]): 82.8% | Activity (Mus musculus [1]): Dose-dependent effect | ED50 (Mus musculus [1]): 4.33 mg/kg

C[C@H]1CC[C@@]2(OC1)O[C@H]1C[C@H]3[C@@H]4CC[C@@H]5C[C@@H](O[C@@H]6O[C@H](CO)[C@H](O)[C@H](O)[C@H]6O[C@@H]6O[C@H](CO)[C@@H](O)[C@H](O)[C@H]6O)CC[C@]5(C)[C@H]4CC[C@]3(C)[C@H]1[C@@H]2C [TIMOSAPONIN AIII]
Activity (Mus musculus [2]): 64.5%
